What is called T/C is the result in the treated group divided by that in the control group, in per cent.

This note sets out measurements from ChEMBL document CHEMBL4371006, “Discovery of N-[4-(Quinolin-4-yloxy)phenyl]benzenesulfonamides as Novel AXL Kinase Inhibitors” (J Med Chem, 2018).

In data set [1] the target is Epithelial discoidin domain-containing receptor 1 (Homo sapiens) (UniProt Q08345). The data set can be described thus: Binding affinity to DDR1 (unknown origin) at 10 uM.
Data set [2] concerns the target Proto-oncogene tyrosine-protein kinase receptor Ret (Homo sapiens) (UniProt P07949). The data set can be described thus: Inhibition of RET (unknown origin) using fluorescence labeled peptide as substrate at 10 uM by IMAP assay. An outline of the steps:
(§1)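 Kinase selectivity profiling, run by a contract lab, with the test compound at 10 µmol/L in triplicate. In the IMAP format, the kinase phosphorylates a fluorescently labelled substrate peptide in solution. A binding solution of trivalent metal-based nanoparticles is then added to capture the phosphopeptide, and the drop in rotational speed is read as fluorescence polarization. Results are given as percent inhibition of each kinase.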

The target in data set [3] is T1, Tyrosine-protein kinase CSK (Homo sapiens, UniProt P41240). The data set can be described thus: Inhibition of CSK (unknown origin) using fluorescence labeled peptide as substrate at 10 uM by IMAP assay. The procedure, abridged: (§2)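 IMAP fluorescence-polarization kinase assay at 10 µmol/L compound, run in triplicate by a contract lab. A fluorescently labeled substrate peptide is phosphorylated, then nanoparticles carrying trivalent metal bind the phosphopeptide and slow its rotation. Read-out is fluorescence polarization, expressed as percent inhibition.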

Data set [4] deals with Insulin receptor (Homo sapiens) (UniProt P06213). The data set can be described thus: Inhibition of INSR (unknown origin) using fluorescence labeled peptide as substrate at 10 uM by IMAP assay. The procedure, abridged:
as §2

The target in data set [5] is Tyrosine-protein kinase JAK3 (Homo sapiens) (UniProt P52333). The data set can be described thus: Inhibition of JAK3 (unknown origin) using fluorescence labeled peptide as substrate at 10 uM by IMAP assay. The procedure, abridged:
as §1

The target of data set [6] is Tyrosine-protein kinase SYK (Homo sapiens) (UniProt P43405). The data set can be described thus: Binding affinity to SYK (unknown origin) at 10 uM.
The target in data set [7] is Serine/threonine-protein kinase B-raf (Homo sapiens) (UniProt P15056). The data set can be described thus: Inhibition of BRAF (unknown origin) at 10 uM by reporter probe displacement binding assay.
Data set [8] has as its target Tyrosine-protein kinase JAK3 (Homo sapiens) (UniProt P52333). The data set can be described thus: Inhibition of JAK3 (unknown origin) using fluorescence labeled peptide as substrate at 10 uM by IMAP assay.
The target in data set [9] is T1, Tyrosine-protein kinase CSK. The data set can be described thus: Inhibition of CSK (unknown origin) using fluorescently-labeled peptide as substrate at 10 uM by IMAP fluorescence polarization assay.
Data set [10] concerns the target Insulin receptor (Homo sapiens) (UniProt P06213). The data set can be described thus: Inhibition of INSR (unknown origin) using fluorescently-labeled peptide as substrate at 10 uM by IMAP fluorescence polarization assay.
Data set [11] concerns the target Fibroblast growth factor receptor 3 (Homo sapiens) (UniProt P22607). The data set can be described thus: Inhibition of FGFR3 (unknown origin) using fluorescently-labeled peptide as substrate at 10 uM by IMAP fluorescence polarization assay. In general terms: Polarisation of emitted light reports the rotation of a fluorescent probe.
Data set [12] is described as follows: Antitumor activity against AXL expressing mouse MXT cells allografted in mouse assessed as survival time at 15 mg/kg, ip qd administered 21 consecutive days. Type of data set: functional. An outline of the steps: (§3)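 MXT mammary tumour cells implanted subcutaneously and staged to about 125 mm3. Dosing then began: once daily ip for 21 consecutive days, at 5 or 15 mg/kg, alongside a vehicle group, with 7 animals per group. Survival in days was recorded for each animal and given as mean ± SD, and as T/C% against the vehicle group (vehicle = 100%).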

The nature of data set [13]: Antitumor activity against AXL expressing mouse MXT cells allografted in mouse assessed as prolongation of survival time at 5 to 15 mg/kg, ip qd administered 21 consecutive days. The following applies: read-out: MED. Type of data set: functional. The procedure, abridged:
as §3

Data set [14] concerns the target Hepatocyte growth factor receptor (Homo sapiens, UniProt P08581). The data set can be described thus: Binding affinity to MET in SILAC-labeled human MDA-MB-231 cells lysate by mass spectrometry based kinAffinity assay. Type of data set: subcellular. An outline of the steps:
(§4)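 Chemical proteomics: MDA-MB-231 lysate bound to matrix of immobilized broad kinase inhibitors at several densities (BC50), then competed with increasing free compound (CC50); proteins quantified by mass spectrometry, Kd via Cheng-Prusoff. Two competition formats run in parallel to check equilibrium.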

The target in a further data set is TGF-beta receptor type-1 (Homo sapiens, UniProt P36897). The data set can be described thus: Binding affinity to TGFBR1 in SILAC-labeled human MDA-MB-231 cells lysate by mass spectrometry based kinAffinity assay. It is filed as subcellular. The procedure, abridged:
(§5)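 MDA-MB-231 lysate applied to KinAffinity matrix of immobilized broadband kinase inhibitors at graded densities to obtain BC50 per target. Competition then run with increasing free compound to give CC50; Kd derived by Cheng-Prusoff. Two competition experiments in parallel to check equilibrium, one with lysate pre-incubated with compound before adding matrix. Quantitation by mass spectrometry.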

Data set [15] addresses Dual specificity mitogen-activated protein kinase kinase 5 (Homo sapiens, UniProt Q13163). The data set can be described thus: Binding affinity to MAP2K5 in SILAC-labeled human MDA-MB-231 cells lysate by mass spectrometry based kinAffinity assay. It is filed as subcellular. The procedure, abridged:
as §4

For data set [16], the target named is Tyrosine-protein kinase Tec (Homo sapiens, UniProt P42680). The data set can be described thus: Binding affinity to TEC in SILAC-labeled human MDA-MB-231 cells lysate by mass spectrometry based kinAffinity assay. It is filed as subcellular. The procedure, abridged: as §5
Data set [17] deals with Protein-tyrosine kinase 2-beta (Homo sapiens, UniProt Q14289). The data set can be described thus: Binding affinity to PYK2 in SILAC-labeled human MDA-MB-231 cells lysate by mass spectrometry based kinAffinity assay. Type of data set: subcellular. An outline of the steps: as §5
In data set [18] the target is Serine/threonine-protein kinase SIK3 (Homo sapiens, UniProt Q9Y2K2). The data set can be described thus: Binding affinity to QSK in SILAC-labeled human MDA-MB-231 cells lysate by mass spectrometry based kinAffinity assay. It is filed as subcellular. The procedure, abridged:
as §5

Data set [19] deals with Enoyl-CoA hydratase, mitochondrial (Homo sapiens, UniProt P30084). The data set can be described thus: Binding affinity to ECHS1 in SILAC-labeled human MDA-MB-231 cells lysate by mass spectrometry based kinAffinity assay. It is filed as subcellular. The procedure, abridged: as §4
For data set [20], the target named is Cyclin-dependent kinase 17 (Homo sapiens, UniProt Q00537). The data set can be described thus: Binding affinity to PCTK2 in SILAC-labeled human MDA-MB-231 cells lysate by mass spectrometry based kinAffinity assay. Type of data set: subcellular. An outline of the steps:
as §5

Data set [21] in a line: Toxicity in SCID/beige mouse xenografted with human MDA-MB-231 cells assessed as body weight gain at 30 mg/kg, ip bid measured 3 times per week starting at day 12. The following applies: in vivo. It is filed as organism-based. In general terms: Xenograft models place foreign cells or tissue in a host animal.
Data set [22] has as its system MDA-MB-231. The data set can be described thus: Antitumor activity against human MDA-MB-231 cells xenografted in mouse assessed as tumor growth inhibition at 30 mg/kg, ip bid measured 3 times per week starting at day 12. Type of data set: functional, organism-based. An outline of the steps: (§6)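 Female SCID/Beige mice inoculated with 2 x 10^6 MDA-MB-231 cells in HBSS:Matrigel (1:1) into third mammary fat pad under ketamine/xylazine. Test agent 30 mg/kg ip twice daily (12 h apart) in PEG400/H2O 70:30, or paclitaxel 10 mg/kg iv three times weekly; 10 mice/group. Tumors measured three times weekly from day 12; lungs and lymph nodes excised, formalin-fixed, nodes H&E-scored (mean ± SEM).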

The subject of data set [23] is MDA-MB-231. The data set can be described thus: Antimetastatic activity against human MDA-MB-231 cells xenografted in mouse assessed as reduction in lymph node metastasis at 30 mg/kg, ip bid measured 3 times per week starting at day 12 by hematoxylin and eosin staining based assay relative to control. Type of data set: functional. Set-up: scale not given: the % may be the effect or the level left. The procedure, abridged: as §6

Each structure is given as a SMILES string. Calls of active or inactive are those of the source. The rule behind the calls is not given here.

T1 sequence (P41240 2-450 limits assumed): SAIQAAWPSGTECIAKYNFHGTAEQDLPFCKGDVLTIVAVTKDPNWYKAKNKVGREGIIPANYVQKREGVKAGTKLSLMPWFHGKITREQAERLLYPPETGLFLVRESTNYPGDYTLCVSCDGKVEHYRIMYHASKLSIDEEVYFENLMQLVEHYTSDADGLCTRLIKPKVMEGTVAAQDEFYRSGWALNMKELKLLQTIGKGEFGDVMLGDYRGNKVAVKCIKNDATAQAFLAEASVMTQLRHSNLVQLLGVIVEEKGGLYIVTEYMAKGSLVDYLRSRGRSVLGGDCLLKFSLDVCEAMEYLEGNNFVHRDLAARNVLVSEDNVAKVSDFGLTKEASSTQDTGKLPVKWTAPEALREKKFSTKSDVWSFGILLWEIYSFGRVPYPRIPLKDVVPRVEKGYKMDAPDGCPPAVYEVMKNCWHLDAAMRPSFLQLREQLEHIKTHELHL
Tyrosine-protein kinase JAK3 (Homo sapiens), sequence (P52333 whole entry): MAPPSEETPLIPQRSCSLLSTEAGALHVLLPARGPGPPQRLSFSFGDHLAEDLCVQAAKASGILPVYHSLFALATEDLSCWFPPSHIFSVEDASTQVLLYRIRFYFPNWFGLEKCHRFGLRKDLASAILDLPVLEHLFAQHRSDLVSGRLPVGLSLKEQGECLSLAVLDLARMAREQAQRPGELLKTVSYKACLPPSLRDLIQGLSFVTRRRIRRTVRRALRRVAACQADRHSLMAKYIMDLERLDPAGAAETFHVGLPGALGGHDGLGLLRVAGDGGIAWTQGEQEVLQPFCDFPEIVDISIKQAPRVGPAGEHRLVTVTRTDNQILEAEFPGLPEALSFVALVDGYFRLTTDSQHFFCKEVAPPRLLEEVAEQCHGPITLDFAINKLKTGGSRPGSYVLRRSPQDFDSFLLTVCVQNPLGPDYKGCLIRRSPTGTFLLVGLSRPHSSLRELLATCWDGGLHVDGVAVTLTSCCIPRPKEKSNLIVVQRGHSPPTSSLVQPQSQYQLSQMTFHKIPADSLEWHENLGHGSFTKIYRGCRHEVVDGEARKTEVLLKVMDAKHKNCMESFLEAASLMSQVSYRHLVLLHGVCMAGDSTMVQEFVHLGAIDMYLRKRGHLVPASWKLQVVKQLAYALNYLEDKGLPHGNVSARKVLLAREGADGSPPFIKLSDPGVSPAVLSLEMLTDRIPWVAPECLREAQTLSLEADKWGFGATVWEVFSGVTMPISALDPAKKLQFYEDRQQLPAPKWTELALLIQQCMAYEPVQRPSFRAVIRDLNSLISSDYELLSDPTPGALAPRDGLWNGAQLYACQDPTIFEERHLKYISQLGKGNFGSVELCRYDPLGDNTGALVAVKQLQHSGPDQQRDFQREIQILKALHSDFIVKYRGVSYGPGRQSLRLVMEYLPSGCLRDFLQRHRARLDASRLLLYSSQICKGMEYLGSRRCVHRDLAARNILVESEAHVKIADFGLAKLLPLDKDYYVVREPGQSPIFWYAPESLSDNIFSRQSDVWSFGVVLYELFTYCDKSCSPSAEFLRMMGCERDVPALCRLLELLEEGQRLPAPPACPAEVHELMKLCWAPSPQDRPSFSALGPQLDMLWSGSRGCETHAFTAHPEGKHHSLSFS
Insulin receptor (Homo sapiens), sequence (P06213 28-758 limits assumed): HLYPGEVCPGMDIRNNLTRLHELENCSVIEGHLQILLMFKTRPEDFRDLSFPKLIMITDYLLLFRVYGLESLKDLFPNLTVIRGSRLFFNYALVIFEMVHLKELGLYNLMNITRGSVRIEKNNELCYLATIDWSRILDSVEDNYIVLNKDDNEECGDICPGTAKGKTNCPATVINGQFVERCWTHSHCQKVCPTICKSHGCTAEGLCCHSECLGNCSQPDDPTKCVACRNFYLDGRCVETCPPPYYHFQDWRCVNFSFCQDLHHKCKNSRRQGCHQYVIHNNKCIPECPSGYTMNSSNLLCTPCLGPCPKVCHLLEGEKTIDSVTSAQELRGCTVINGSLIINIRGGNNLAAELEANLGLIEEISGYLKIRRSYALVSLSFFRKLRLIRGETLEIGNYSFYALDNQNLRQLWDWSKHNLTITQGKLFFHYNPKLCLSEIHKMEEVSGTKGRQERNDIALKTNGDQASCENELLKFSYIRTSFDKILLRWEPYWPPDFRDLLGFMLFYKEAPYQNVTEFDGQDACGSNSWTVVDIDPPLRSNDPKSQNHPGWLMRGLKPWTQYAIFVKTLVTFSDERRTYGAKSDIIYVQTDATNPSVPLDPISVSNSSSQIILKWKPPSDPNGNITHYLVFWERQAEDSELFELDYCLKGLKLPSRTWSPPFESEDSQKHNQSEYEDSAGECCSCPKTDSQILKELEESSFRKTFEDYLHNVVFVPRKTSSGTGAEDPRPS
Insulin receptor (Homo sapiens), sequence (P06213 763-1382 limits assumed): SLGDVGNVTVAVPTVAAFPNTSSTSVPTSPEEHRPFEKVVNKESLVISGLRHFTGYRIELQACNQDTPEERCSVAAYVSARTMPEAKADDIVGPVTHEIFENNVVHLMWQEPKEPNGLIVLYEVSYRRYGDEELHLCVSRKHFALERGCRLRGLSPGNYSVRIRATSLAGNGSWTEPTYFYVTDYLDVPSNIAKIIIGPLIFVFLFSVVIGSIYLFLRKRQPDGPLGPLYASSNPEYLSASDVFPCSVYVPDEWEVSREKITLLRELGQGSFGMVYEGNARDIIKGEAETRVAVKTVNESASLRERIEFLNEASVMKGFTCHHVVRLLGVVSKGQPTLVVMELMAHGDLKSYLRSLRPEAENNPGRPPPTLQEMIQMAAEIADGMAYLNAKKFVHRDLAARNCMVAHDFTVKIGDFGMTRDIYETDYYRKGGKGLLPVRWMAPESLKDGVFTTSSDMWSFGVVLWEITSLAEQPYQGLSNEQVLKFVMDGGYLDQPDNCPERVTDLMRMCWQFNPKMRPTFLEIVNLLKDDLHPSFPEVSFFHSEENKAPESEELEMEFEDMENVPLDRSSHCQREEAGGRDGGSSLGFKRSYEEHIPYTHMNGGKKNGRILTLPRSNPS
Serine/threonine-protein kinase B-raf (Homo sapiens), sequence (P15056 whole entry): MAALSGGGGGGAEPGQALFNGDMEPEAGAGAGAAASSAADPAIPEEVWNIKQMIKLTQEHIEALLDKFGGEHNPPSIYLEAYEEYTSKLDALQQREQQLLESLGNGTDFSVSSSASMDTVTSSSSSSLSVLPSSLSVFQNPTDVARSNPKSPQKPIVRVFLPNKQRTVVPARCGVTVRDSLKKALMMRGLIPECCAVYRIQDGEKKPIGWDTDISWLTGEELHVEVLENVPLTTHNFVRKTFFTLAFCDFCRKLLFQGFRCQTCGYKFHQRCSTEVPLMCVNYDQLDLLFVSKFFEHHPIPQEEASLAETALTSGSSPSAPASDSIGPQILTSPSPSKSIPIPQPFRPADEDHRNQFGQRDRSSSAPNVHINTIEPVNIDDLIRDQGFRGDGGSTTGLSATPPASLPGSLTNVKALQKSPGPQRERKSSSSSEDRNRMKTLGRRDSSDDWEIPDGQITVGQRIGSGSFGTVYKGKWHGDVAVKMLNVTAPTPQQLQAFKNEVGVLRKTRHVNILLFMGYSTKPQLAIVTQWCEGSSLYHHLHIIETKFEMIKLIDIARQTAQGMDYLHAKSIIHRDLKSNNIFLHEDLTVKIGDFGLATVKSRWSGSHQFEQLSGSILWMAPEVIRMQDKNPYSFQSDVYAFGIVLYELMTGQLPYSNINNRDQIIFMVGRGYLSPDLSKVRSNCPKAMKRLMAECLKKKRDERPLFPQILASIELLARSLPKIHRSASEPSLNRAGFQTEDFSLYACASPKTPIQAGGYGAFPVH
Serine/threonine-protein kinase SIK3, sequence (Q9Y2K2 whole entry): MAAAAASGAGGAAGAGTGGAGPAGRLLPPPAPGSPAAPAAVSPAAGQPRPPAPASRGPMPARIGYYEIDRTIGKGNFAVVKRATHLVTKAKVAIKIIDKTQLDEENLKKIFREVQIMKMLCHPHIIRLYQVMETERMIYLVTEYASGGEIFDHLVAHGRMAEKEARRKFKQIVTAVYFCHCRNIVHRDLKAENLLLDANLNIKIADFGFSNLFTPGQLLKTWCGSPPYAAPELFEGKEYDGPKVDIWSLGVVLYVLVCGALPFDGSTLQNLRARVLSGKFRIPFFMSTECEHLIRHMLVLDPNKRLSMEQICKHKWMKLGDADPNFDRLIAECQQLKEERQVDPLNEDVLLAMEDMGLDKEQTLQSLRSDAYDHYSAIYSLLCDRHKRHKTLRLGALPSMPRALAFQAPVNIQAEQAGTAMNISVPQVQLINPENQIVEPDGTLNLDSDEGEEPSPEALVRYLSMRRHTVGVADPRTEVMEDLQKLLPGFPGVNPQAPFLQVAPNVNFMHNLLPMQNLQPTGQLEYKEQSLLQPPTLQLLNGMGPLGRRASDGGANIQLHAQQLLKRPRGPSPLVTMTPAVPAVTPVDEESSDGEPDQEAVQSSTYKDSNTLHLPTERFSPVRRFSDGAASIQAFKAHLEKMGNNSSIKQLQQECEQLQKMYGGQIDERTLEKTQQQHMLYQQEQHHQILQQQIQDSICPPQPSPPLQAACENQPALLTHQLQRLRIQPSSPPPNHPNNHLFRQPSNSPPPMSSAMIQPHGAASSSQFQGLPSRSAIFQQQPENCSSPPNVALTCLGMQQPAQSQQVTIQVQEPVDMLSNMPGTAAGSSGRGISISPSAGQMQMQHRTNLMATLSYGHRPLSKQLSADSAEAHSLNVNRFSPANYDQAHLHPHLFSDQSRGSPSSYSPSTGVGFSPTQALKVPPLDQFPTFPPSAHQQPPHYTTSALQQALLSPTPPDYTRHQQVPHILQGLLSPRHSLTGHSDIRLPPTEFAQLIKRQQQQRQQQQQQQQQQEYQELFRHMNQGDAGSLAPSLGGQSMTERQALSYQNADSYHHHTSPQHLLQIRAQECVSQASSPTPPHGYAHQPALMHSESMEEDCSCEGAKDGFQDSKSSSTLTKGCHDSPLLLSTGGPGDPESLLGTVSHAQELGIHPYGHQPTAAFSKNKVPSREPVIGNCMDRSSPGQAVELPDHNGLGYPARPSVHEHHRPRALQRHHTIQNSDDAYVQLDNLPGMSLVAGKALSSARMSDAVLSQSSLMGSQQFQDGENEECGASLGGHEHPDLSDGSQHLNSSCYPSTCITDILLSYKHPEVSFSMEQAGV

For `COc1cc2c(Oc3ccc(NS(=O)(=O)c4ccccc4C(F)(F)F)cc3F)ccnc2cc1OCCCN1CCN(C)CC1`, the inhibition result in data set [1], in data set [2], in data set [3], in data set [4], in data set [5] and in [6] was “Active” throughout. Further, the inhibition entry in data set [7], in data set [8], in data set [9], in [10] and in [11] was “Active” throughout.
In the case of `COc1cc2c(Oc3ccc(NS(=O)(=O)c4cc(F)ccc4F)cc3F)ccnc2cc1OCCCN1CCCC(C)C1` (centres undefined), the T/C in [12] is reported as 127%. The minimal effective dose in [13] was 5 mg/kg.
As to `COc1cc2c(Oc3ccc(NS(=O)(=O)c4c(F)cccc4F)cc3F)ccnc2cc1OCCCN1CCN(C)CC1`, the “Kd(free)” value in data set [14] is 0.006 µM; on TGF-beta receptor type-1, 0.205 µM; in [15] it was 0.539 µM; in data set [16] it was more than 3.674 µM; in [17], 6.928 µM; in data set [18], 7.63 µM. In addition, in [19], the “Kd(free)” value was 9.237 µM.
For `COc1cc2c(Oc3ccc(NS(=O)(=O)c4cc(F)ccc4F)cc3F)ccnc2cc1OCCCN1CCN(C)CC1`, the “Kd(free)” value in data set [20] was more than 7.651 µM. In addition, the Activity result in data set [21] was “Toxic”; with MDA-MB-231 [23] it was 14.3%. The TGI entry in the data set on MDA-MB-231 [22] is “Active”.
